Measured values published in ChEMBL document CHEMBL1155352, “Antiparasitic activities of novel, orally available fumagillin analogs” (Bioorg Med Chem Lett, 2009).
Values after ≈ are worked out from the molar mass of the structure shown. Active and inactive are the calls of the source. The calls are words filed in the database; no cut-off is given here.

What was measured:
[1] = tested on: Plasmodium falciparum; assay: Antiparasitic activity against Plasmodium falciparum D2 infected in human erythrocytes after 72 hrs by FACS; format: functional, organism-based
[2] = tested on: Leishmania donovani; assay: Antiparasitic activity against Leishmania donovani at <100 ug/mL; format: functional, organism-based
[3] = tested on: Entamoeba histolytica; assay: Antiparasitic activity against Entamoeba histolytica HMI:IMSS trophozoites after 60 hrs; format: functional, organism-based, HM-1:IMSS
[4] = tested on: Trypanosoma brucei; assay: Antiparasitic activity against Trypanosoma brucei 427 after 48 hrs; format: functional, organism-based
[5] = target: Methionine aminopeptidase 2 (Homo sapiens) (UniProt P50579); assay: Inhibition of human MetAP2 assessed as residual activity at 800 nM after 8 hrs by Met-AMC based fluorescence assay
Methionine aminopeptidase 2 (Homo sapiens), sequence (P50579 2-478 limits assumed): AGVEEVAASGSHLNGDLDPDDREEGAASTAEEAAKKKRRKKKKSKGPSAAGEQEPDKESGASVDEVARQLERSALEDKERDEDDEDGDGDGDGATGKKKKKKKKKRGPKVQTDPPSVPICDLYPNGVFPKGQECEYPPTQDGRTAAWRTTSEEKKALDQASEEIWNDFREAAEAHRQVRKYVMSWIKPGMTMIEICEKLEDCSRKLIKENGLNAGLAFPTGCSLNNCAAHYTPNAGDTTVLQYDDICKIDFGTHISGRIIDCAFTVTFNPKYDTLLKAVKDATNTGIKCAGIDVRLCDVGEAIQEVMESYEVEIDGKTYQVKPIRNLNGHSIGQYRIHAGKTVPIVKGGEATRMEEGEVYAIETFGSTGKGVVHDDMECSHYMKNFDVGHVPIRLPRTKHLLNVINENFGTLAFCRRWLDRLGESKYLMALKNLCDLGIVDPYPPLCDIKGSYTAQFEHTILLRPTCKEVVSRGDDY
Summary of the method: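 Human MetAP2 (80 nM) preincubated with compound at 800 nM for 8 h; remaining free enzyme activity then read by Met-AMC fluorescence and reported as residual activity.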

[6] = tested on: Plasmodium falciparum; assay: Antiparasitic activity against Plasmodium falciparum W2 infected in human erythrocytes after 72 hrs by FACS; format: functional, organism-based
[7] = tested on: Plasmodium berghei; assay: Antiparasitic activity against Plasmodium berghei infected Swiss Webster mice (Mus musculus) assessed as protection against parasite infection at 25 mg/kg, subcutaneously administered every 12 hrs for 4 days measured after 12 days; format: functional, organism-based; design: dose 25 mg/kg
Summary of the method: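 P. berghei-infected mice, infected on Day 1, dosed subcutaneously with 25 mg/kg every 12 h; PBS-dosed controls. Survival followed over days post infection; each data point mean of triplicates.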

[8] = Plasmodium falciparum, D2, 72 h, read-out: IC50
[9] = Entamoeba histolytica, HM-1:IMSS, 60 h, read-out: IC50
[10] = Trypanosoma brucei, 427, 48 h, read-out: IC50
[11] = Plasmodium falciparum, W2, 72 h, read-out: IC50

| IC50 [1, 8] | IC50 [3, 9] | IC50 [4, 10] | Activity [5] | IC50 ([1]; BLD = below limit of detection) | IC50 ([4]; BLD = below limit of detection) | IC50 [6, 11] | IC50 ([6]; BLD = below limit of detection) | IC50 ([3]; BLD = below limit of detection) | Structure (SMILES) | Activity [2] | Activity [7] |
| --- | --- | --- | --- | --- | --- | --- | --- | --- | --- | --- | --- |
|  | 0.087 µg/mL (≈ 0.199 µM) |  | 8% |  | BLD | 0.0367 µg/mL (≈ 0.0839 µM) |  |  | CO[C@@H]1[C@H](OC(=O)N2CCC(C(=O)O)CC2)CC[C@]2(CO2)[C@H]1[C@@]1(C)O[C@@H]1CC=C(C)C | inactive |  |
|  | 0.005 µg/mL (≈ 0.0109 µM) | 26 µg/mL (≈ 56.7 µM) |  |  |  | 0.0996 µg/mL (≈ 0.217 µM) |  |  | CO[C@@H]1[C@H](OC(=O)/C=C/C=C/C=C/C=C/C(=O)O)CC[C@]2(CO2)[C@H]1[C@@]1(C)O[C@@H]1CC=C(C)C [FUMAGILLIN] |  |  |
|  | 0.01 µg/mL (≈ 0.0218 µM) | 42 µg/mL (≈ 91.4 µM) | 3% |  |  | 0.0205 µg/mL (≈ 0.0446 µM) |  |  | CO[C@@H]1[C@H](OC(=O)NCc2ccc(C(=O)O)cc2)CC[C@]2(CO2)[C@H]1[C@@]1(C)O[C@@H]1CC=C(C)C | Active |  |
|  | 0.01 µg/mL (≈ 0.0244 µM) | 28 µg/mL (≈ 68.2 µM) | 6% |  |  | 0.00774 µg/mL (≈ 0.0189 µM) |  |  | CO[C@@H]1[C@H](OC(=O)NN2CCOCC2)CC[C@]2(CO2)[C@H]1[C@@]1(C)O[C@@H]1CC=C(C)C | inactive |  |
| 0.0263 µg/mL (≈ 0.0516 µM) | 2.28 µg/mL (≈ 4.47 µM) | 25 µg/mL (≈ 49 µM) |  |  |  |  |  |  | CO[C@@H]1[C@H](OC(=O)N[C@@H](C(=O)NCCCN(C)C)C(C)C)CC[C@]2(CO2)[C@H]1[C@@]1(C)O[C@@H]1CC=C(C)C | inactive |  |

The next lines start with the compound.

| Structure (SMILES) | IC50 [1, 8] | IC50 [3, 9] | IC50 [4, 10] | Activity [5] | IC50 ([1]; BLD = below limit of detection) | IC50 ([4]; BLD = below limit of detection) | IC50 [6, 11] | IC50 ([6]; BLD = below limit of detection) | IC50 ([3]; BLD = below limit of detection) | Activity [2] | Activity [7] |
| --- | --- | --- | --- | --- | --- | --- | --- | --- | --- | --- | --- |
| CO[C@@H]1[C@H](OC(=O)N[C@@H](C(=O)NN2CCCCC2)C(C)C)CC[C@]2(CO2)[C@H]1[C@@]1(C)O[C@@H]1CC=C(C)C | 0.0288 µg/mL (≈ 0.0567 µM) | 0.0643 µg/mL (≈ 0.127 µM) | 55 µg/mL (≈ 108 µM) |  |  |  |  |  |  | inactive |  |
| CO[C@@H]1[C@H](OC(=O)N[C@@H](C(=O)Nc2cccc(C(=O)O)c2)C(C)C)CC[C@]2(CO2)[C@H]1[C@@]1(C)O[C@@H]1CC=C(C)C | 0.136 µg/mL (≈ 0.25 µM) | 0.497 µg/mL (≈ 0.913 µM) | 14 µg/mL (≈ 25.7 µM) | 4% |  |  |  |  |  | inactive |  |
| CO[C@@H]1[C@H](OC(=O)NC(C)(C)C(=O)N2CCN(Cc3ccccc3)CC2)CC[C@]2(CO2)[C@H]1[C@@]1(C)O[C@@H]1CC=C(C)C |  | 2.54 µg/mL (≈ 4.46 µM) |  |  | BLD | BLD |  |  |  | inactive |  |
| CO[C@@H]1[C@H](OC(=O)N[C@@H](C(N)=O)C(C)C)CC[C@]2(CO2)[C@H]1[C@@]1(C)O[C@@H]1CCC(C)(C)O |  |  |  | 90% |  | BLD |  | BLD | BLD | inactive |  |
| CO[C@@H]1[C@H](OC(=O)N[C@@H](C(=O)NCCC2CCCN2C)C(C)C)CC[C@]2(CO2)[C@H]1[C@@]1(C)O[C@@H]1CC=C(C)C (some centres not stated) | 0.0347 µg/mL (≈ 0.0648 µM) | 1.39 µg/mL (≈ 2.59 µM) | 19 µg/mL (≈ 35.5 µM) | 5% |  |  |  |  |  | inactive | Active |
| CO[C@@H]1[C@H](OC(=O)NC(=O)CCl)CC[C@]2(CO2)[C@H]1[C@@]1(C)O[C@@H]1CC=C(C)C [O-CHLOROACETYLCARBAMOYLFUMAGILLOL] |  | 0.026 µg/mL (≈ 0.0647 µM) | 2.8 µg/mL (≈ 6.97 µM) |  |  |  | 0.0123 µg/mL (≈ 0.0306 µM) |  |  |  |  |
| CO[C@@H]1[C@H](OC(=O)N[C@H]2CN3CCC2CC3)CC[C@]2(CO2)[C@H]1[C@@]1(C)O[C@@H]1CC=C(C)C |  | 1.26 µg/mL (≈ 2.9 µM) |  |  |  |  | 0.0394 µg/mL (≈ 0.0907 µM) |  |  | inactive |  |
